Reference: ChEMBL document CHEMBL1137665, “Antistaphylococcal activity of CG400549, a new experimental FabI inhibitor, compared with that of other agents” (2007)
≈ marks a conversion by molar mass, not a printed value.

Tests used:
Assay type in all cases: functional
[1] = system: Staphylococcus aureus; test: Antimicrobial activity against methicillin-resistant Staphylococcus aureus 525 after 14 passages by multi-step resistance selection technique
In short: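 Multistep selection by daily serial passage of each strain in subinhibitory drug concentrations for the stated number of passages. Mutant MIC was then determined. Identity of mutants and parents was confirmed by pulsed-field gel electrophoresis.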

[2] = system: Staphylococcus aureus; test: Antimicrobial activity against vancomycin-resistant Staphylococcus aureus 509 Michigan after 14 passages by multi-step resistance selection technique
In short: (§1)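 Multistep selection: 10 S. aureus strains (8 MRSA incl. two VRSA, two VISA; 2 MSSA) serially passaged daily at subinhibitory concentrations of each antimicrobial; MICs of mutants retested and compared with parent; clone identity versus parent confirmed by pulsed-field gel electrophoresis at study end.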

[3] = system: Staphylococcus aureus; test: Antimicrobial activity against vancomycin-resistant Staphylococcus aureus 510 Hershey after 14 passages by multi-step resistance selection technique; in short: as §1

Cc1c(N)cccc1Cn1ccc(OCCc2cccs2)cc1=O [CG-400549]
MIC [1]: 4 mg/L (≈ 11.7 µM)
MIC [2]: > 64 mg/L
MIC [3]: 4 mg/L (≈ 11.7 µM)
